# Results collected from several papers.
# Protocols differ between the studies behind these lines.
# Observed: cell growth or viability
Compound,cell line,method,tested at,time,measurement,result
CN(C)CCNC(=O)c1cccn2c(=O)c3cc4ccccc4cc3nc12,PLC-PRF-5,imaging,,72 h,IC50,16.2 µM
C[C@H](Nc1ccc2c(c1)OCCn1cc(N3C(=O)OC[C@H]3C(F)F)nc1-2)C(N)=O,EFM-19,ATP luminescence,,5 days,EC50,0.0312 µM
Cc1nc(Nc2ncc(C(=O)Nc3c(C)cccc3Cl)s2)cc(N2CC[C@H](O)C2)n1,SUP-B15,ATP luminescence,10 µM,72 h,inhibition,66%
Cc1cc(Cn2ccnc2)nn1C,SH-SY5Y,MTT,,24 h,IC50,487 µM
CNC(=O)c1cc(Oc2ccc(NC(=O)Nc3ccc(Cl)c(C(F)(F)F)c3)cc2)ccn1,PLC-PRF-5,imaging,,72 h,IC50,4.08 µM
Cc1cc(C)n(Cn2ccnc2)n1,SH-SY5Y,MTT,,24 h,IC50,50.3 µM
Cc1nc(NC(=O)N2CCC[C@H]2C(N)=O)sc1-c1ccnc(C(C)(C)C(F)(F)F)c1,EFM-19,ATP luminescence,,5 days,EC50,0.38 µM
COc1ccc(C[C@H](N)C(=O)N[C@H]2[C@@H](O)[C@H](n3cnc4c(N(C)C)ncnc43)O[C@@H]2CO)cc1,J774.1,resazurin,,72 h,IC50,1.36 µM
